For six molecules, Efficiency results are on record in ChEMBL document CHEMBL1132320, “Evaluation of the desferrithiocin pharmacophore as a vector for hydroxamates” (1999).

What all share (type): functional
Assay [1] relates to Rattus norvegicus. Briefly: Efficiency is defined as net iron excretion in rats at the dose of 150 umol/kg administered subcutaneously. Summed up: (§1)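 Male Sprague–Dawley rats (~400 g) with bile-duct cannulas, under sodium pentobarbital (55 mg/kg ip) anesthesia, housed in metabolic cages with free water. Chelator is given as a single dose in 40% Cremophor RH-40/H2O (v/v). Bile is collected at 3-h intervals for 24 h and urine every 24 h. Iron is measured by flame atomic absorption. Efficiency = (treated minus control iron excretion)/theoretical output, as %; bile/urine split reported.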

The test system of assay [2] is Monkey. Put plainly: The efficiency was calculated by averaging the iron output for 4 days before the administration of the drug, subtracting these numbers from the 2-day iron clearance after the administration of the drug at the dose of 150 umol/kg administered perorally in monkeys. In short, it runs like this:
(§2)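 Cebus apella monkeys iron-loaded with iv iron dextran (200–300 mg Fe/kg per slow 45–60 min infusion, to about 500 mg Fe/kg), rested ≥60 days. Chelator is given in 40% Cremophor RH-40/H2O (v/v). Feces and urine are collected from 4 days before to 5 days after dosing. Iron is measured by flame atomic absorption. Efficiency = (2-day post-drug iron minus 4-day baseline average)/theoretical output, as %.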

In assay [3] the test system is Monkey. Put plainly: The efficiency was calculated by averaging the iron output for 4 days before the administration of the drug, subtracting these numbers from the 2-day iron clearance after the administration of the drug at the dose of 300 umol/kg administered perorally in monkeys. In short, it runs like this: as §2
Assay [4] has as its system Monkey. Briefly: The efficiency was calculated by averaging the iron output for 4 days before the administration of the drug, subtracting these numbers from the 2-day iron clearance after the administration of the drug at the dose of 150 umol/kg administered subcutaneously in monkeys. Summed up:
as §2

For assay [5], the system named is Rattus norvegicus. Put plainly: Efficiency is defined as net iron excretion in rats at the dose of 150 umol/kg administered perorally. Summed up:
as §1

In assay [6] the test system is Monkey. Briefly: The efficiency was calculated by averaging the iron output for 4 days before the administration of the drug, subtracting these numbers from the 2-day iron clearance after the administration of the drug at the dose of 225 umol/kg administered perorally in monkeys. Summed up: as §2
The subject of assay [7] is Monkey. Put plainly: The efficiency was calculated by averaging the iron output for 4 days before the administration of the drug, subtracting these numbers from the 2-day iron clearance after the administration of the drug at the dose of 300 umol/kg administered subcutaneously in monkeys. Summed up:
as §2

“And” between values parts separate entries of the source, which are not always exact repeats. Identical values can stand only once.

With `CN(O)C(=O)[C@H]1CSC(c2ncccc2O)=N1`, the Efficiency with Rattus norvegicus [1] is 5.3%; in the assay on Monkey [2], 6.9%; in the assay with Monkey [3], 13.2%; with Monkey [4], 11.7%; with Rattus norvegicus [5], 3.1%.
As to `O=C([C@H]1CSC(c2ncccc2O)=N1)N(O)CCOCCOCCN(O)C(=O)[C@H]1CSC(c2ncccc2O)=N1`, the Efficiency in the assay with Rattus norvegicus [1] was determined as 20.6%; with Rattus norvegicus [5] it was 4.6%.
For the molecule `O=C(C1CSC(c2ncccc2O)=N1)N(O)Cc1ccccc1` (stereo not given), the Efficiency with Rattus norvegicus [1] is recorded as 1.4%; with Monkey [3] it was under 0.5%; in the assay with Rattus norvegicus [5] it was 1%.
For the molecule `O=C(c1ccccc1O)N(O)CCOCCOCCN(O)C(=O)c1ccccc1O`, the values for the Efficiency in the assay on Rattus norvegicus [1] and with Rattus norvegicus [5] were 0.8% and under 0.5%, respectively.
In the case of `CC(=O)N(O)CCCCCN(O)C(=O)[C@H]1CSC(c2ncccc2O)=N1`, the Efficiency in the assay on Rattus norvegicus [1] is 8.5%; with Rattus norvegicus [5], 2.8%; in the assay with Monkey [6] it was 3.2% and 12.8%.
For the molecule `O=C(O)[C@H]1CSC(c2ncccc2O)=N1`, the Efficiency is recorded as 1.8% in the assay with Rattus norvegicus [1]; 4.8% in the assay on Monkey [2]; 8.3% in the assay on Monkey [7]; 8% with Monkey [3]; 2.4% with Rattus norvegicus [5].
